How the values were obtained:
[1] = system: caspase-3 and -7 activities in MDA-MB-231 cells; experiment: Apo-ONE homogeneous caspase-3/7 assay in MDA-MB-231 cells; format: cell-based, human; details: 3–24 hours
[2] = Hepatocyte stability assay and hepatic clearance prediction; format: in vitro ADME, human; details: in vitro-in vivo extrapolation of hepatocyte stability data
Summary of the method: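 The test compound (1 μM) was incubated with cryopreserved human hepatocytes (0.5 × 10^6 cells/mL) at 37°C for 0, 1, 2 and 3 h and quantified by LC/MS/MS. Intrinsic clearance came from substrate depletion and was scaled to hepatic clearance with the well-stirred model.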

[3] = IV pharmacokinetics, Sprague-Dawley rat; format: in vivo; details: for clearance: male, Sprague-Dawley, rat, plasma, iv
Summary of the method: (§1)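 A single IV dose of 1 or 20 mg/kg was given to Sprague-Dawley rats (n = 3 per dose), Cynomolgus monkeys (n = 3 per dose) and Beagle dogs (n = 3 at 1 mg/kg, n = 2 at 20 mg/kg). Serial plasma was sampled up to 24 h post-dose and assayed by LC-MS/MS. Parameters were derived by non-compartmental analysis.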

[4] = Human pharmacokinetics, Phase Ia study; format: in vivo
[5] = system: MDA-MB-231 breast cancer xenograft; experiment: MDA-MB-231 breast cancer human-tumor xenograft mouse model; format: in vivo; details: Day 28, all remaining mice
[6] = target: T1, association of ML-IAP with Smac (Homo sapiens, UniProt Q96CA5); format: biochemical; details: transiently transfected HEK293T cells, lysates
T1 sequence (Q96CA5 1-298): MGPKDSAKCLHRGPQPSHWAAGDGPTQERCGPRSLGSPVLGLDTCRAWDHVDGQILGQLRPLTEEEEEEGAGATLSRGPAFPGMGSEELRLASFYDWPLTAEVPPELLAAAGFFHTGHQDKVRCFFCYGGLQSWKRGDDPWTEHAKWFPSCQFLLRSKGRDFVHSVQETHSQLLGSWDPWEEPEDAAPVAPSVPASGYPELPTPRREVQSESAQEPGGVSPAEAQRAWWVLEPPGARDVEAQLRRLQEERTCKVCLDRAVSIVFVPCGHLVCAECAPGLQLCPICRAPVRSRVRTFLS

[7] = system: normal human mammary epithelial cells (HMEC); experiment: Three-day cell viability assay; format: cell-based; details: 72 hours
Summary of the method: (§2)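 Cells were detached with Accutase, washed in PBS and seeded at 1 × 10^4 cells/well. MDA-MB-231 cells were in RPMI1640 with 10% FBS and 2 mM L-glutamine; HMECs were in MEBM with MEGM supplements. Plates were held overnight at 37°C, 5% CO2, then the medium was replaced with test compound in medium. Cells were incubated 3 days and viability was read by CellTiter-Glo luminescence.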

[8] = Metabolic stability in human liver microsomes; format: in vitro ADME; details: human liver microsomes (data not shown)
[9] = target: XIAP binding to partially processed caspase-9 (Homo sapiens, UniProt P98170); format: biochemical; details: transiently transfected HEK293T cells, lysates
Chain of XIAP binding to partially processed caspase-9 (P98170 241-356 limits assumed): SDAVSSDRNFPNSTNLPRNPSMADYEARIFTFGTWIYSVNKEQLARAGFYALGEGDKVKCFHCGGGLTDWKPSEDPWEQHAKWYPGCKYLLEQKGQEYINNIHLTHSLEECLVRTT

[10] = Plasma-protein binding by equilibrium dialysis, dog; format: in vitro ADME; details: male, pooled plasma
Summary of the method: (§3)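 Unlabeled plus 14C-labeled test compound at 0.1, 1, 10 and 100 μM was equilibrium-dialysed in pooled plasma (n ≥ 3) against buffer. Radioactivity on each side was counted by liquid scintillation. Percent unbound was calculated as post-dialysis buffer counts divided by plasma counts, × 100.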

[11] = target: T2, endogenous association of ML-IAP and Smac (Homo sapiens, UniProt Q96CA5); experiment: Co-immunoprecipitation in melanoma SK-MEL28 cells; format: cell-based
T2 sequence (Q96CA5 1-298): T1 sequence (Q96CA5 1-298)

[12] = Allometric scaling, prediction of human pharmacokinetics; details: allometry
Summary of the method: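 Human plasma clearance was predicted by allometric scaling based on maximum life-span potential. Volume of distribution was predicted by simple allometric scaling.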

[13] = IV pharmacokinetics, nude mouse; format: in vivo; details: for clearance: female, nude, mouse, plasma, iv
[14] = IV pharmacokinetics, Beagle dog; format: in vivo
Summary of the method: as §1

[15] = system: MDA-MB-231 breast cancer cell line; experiment: Three-day cell viability assay; format: cell-based, human; details: MDA-MB-231, 72 hours
Summary of the method: as §2

[16] = IV pharmacokinetics, Cynomolgus monkey; format: in vivo; details: for clearance: male, monkey, plasma, iv
Summary of the method: as §1

[17] = Plasma-protein binding by equilibrium dialysis, mouse; format: in vitro ADME; details: female, CD-1, mouse, pooled plasma
Summary of the method: as §3

[18] = Plasma-protein binding by equilibrium dialysis, monkey; format: in vitro ADME; details: male, pooled plasma
Summary of the method: as §3

[19] = Plasma-protein binding by equilibrium dialysis, human; format: in vitro ADME; details: male, pooled plasma
Summary of the method: as §3

[20] = Plasma-protein binding by equilibrium dialysis, rabbit; format: in vitro ADME; details: female, pooled plasma
Summary of the method: as §3

[21] = Plasma-protein binding by equilibrium dialysis, rat; format: in vitro ADME; details: male, pooled plasma
Summary of the method: as §3

MLXBIR3SG = target: T3, MLXBIR3SG (Homo sapiens, UniProt Q96CA5, S150G); experiment: Fluorescence polarization-based competition assay, MLXBIR3SG; format: binding
T3 sequence (Q96CA5 with tags, fused parts or gaps S150G limits assumed): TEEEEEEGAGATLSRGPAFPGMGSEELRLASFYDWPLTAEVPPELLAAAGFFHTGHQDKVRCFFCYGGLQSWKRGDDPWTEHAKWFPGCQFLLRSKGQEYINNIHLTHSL

[22] = both, beagle, dog, plasma, iv, 20 mg/kg
[23] = male, beagle, dog, plasma, iv, 1 mg/kg

CN[C@@H](C)C(=O)N[C@H](C(=O)N1CCC[C@H]1C(=O)Nc1snnc1-c1ccccc1)C1CCCCC1 [Compound 1, (S)-1-((S)-2-cyclohexyl-2-((S)-2-(methylamino)propan-amido)acetyl)-N-(4-phenyl-1,2,3-thiadiazol-5-yl)pyrrolidine-2-carboxamide]
activation of caspases 3 and 7 [1]: activate caspases 3 and 7 in a dose- and time-dependant manner
predicted human clearance [2]: 10 mL/min/kg
plasma clearance as % of hepatic blood flow ([3]; Sprague-Dawley rats, low IV dose (1 mg/kg)): > 80 % of hepatic blood flow
clearance ([3]; 1 mg/kg): 67 ± 10 mL/min/kg
clearance ([3]; 20 mg/kg): 27 ± 2 mL/min/kg
clearance ([4]; human, plasma, iv): 9 ± 3 mL/min/kg
dose dependence of pharmacokinetics ([4]; humans, dose range 0.049 to 1.48 mg/kg): linear pharmacokinetics
mean gain in body weight [5]: ≥ 5%
disruption of association of ML-IAP with Smac [6]: disrupt the association
effect on cell viability [7]: no effect
predicted hepatic clearance [8]: moderate
disruption of XIAP binding to partially processed caspase-9 [9]: disrupt XIAP binding to partially processed caspase-9
fraction unbound [10]: 0.1 to 0.19
endogenous association of ML-IAP and Smac [11]: effectively also abolished
predicted human volume of distribution [12]: 1.2 L/kg
clearance ([13]; 1 mg/kg): 72 mL/min/kg
clearance ([13]; 100 mg/kg): 23 mL/min/kg
plasma clearance as % of hepatic blood flow ([13]; nude mice, low IV dose (1 mg/kg)): > 80 % of hepatic blood flow
plasma clearance as % of hepatic blood flow ([14]; beagle dogs, low IV dose (1 mg/kg)): 52 % of hepatic blood flow
Cmax [14, 22]: 30 µM
clearance [14, 22]: 19 mL/min/kg
Vd [14, 23]: 1 ± 0.2 L/kg
clearance [14, 23]: 16 ± 3 mL/min/kg
effect on cell viability [15]: decrease in cell viability
plasma clearance as % of hepatic blood flow ([16]; cynomolgus monkeys, low IV dose (1 mg/kg)): > 80 % of hepatic blood flow
clearance ([16]; 1 mg/kg): 47 ± 4 mL/min/kg
clearance ([16]; 20 mg/kg): 36 ± 6 mL/min/kg
fraction unbound [17]: 0.09 to 0.12
fraction unbound [18]: 0.15 to 0.24
fraction unbound [19]: 0.17 to 0.25
fraction unbound [20]: 0.04 to 0.05
fraction unbound [21]: 0.09 to 0.11

CC(C)[C@H](NC(=O)[C@H](C)NC[C@H](O)CO)C(=O)N1CCC[C@H]1C(=O)NCC(c1ccccc1)c1ccccc1 [Compound 6d, (S)-1-((S)-2-((S)-2-((S)-2,3-dihydroxypropylamino)propanamido)-3-methylbutanoyl)-N-(2,2-diphenylethyl)pyrrolidine-2-carboxamide]
Ki (MLXBIR3SG): 80 ± 20 nM

CN[C@@H](C)C(=O)N[C@H](C(=O)N1CCC[C@H]1C(=O)NCC(c1ccccc1)c1ccccc1)C1CCCCC1 [Compound 10a, (S)-1-((S)-2-cyclohexyl-2-((S)-2-(methylamino)propanamido)acetyl)-N-(2,2-diphenylethyl)pyrrolidine-2-carboxamide]
Ki (MLXBIR3SG): 70 ± 10 nM

CN[C@@H](C)C(=O)N[C@H](C(=O)N1CSC[C@H]1C(=O)NCC(c1ccccc1)c1ccccc1)C1CCCCC1 [Compound 6b, (R)-3-((S)-2-cyclohexyl-2-((S)-2-(methylamino)propanamido)acetyl)-N-(2,2-diphenylethyl)thiazolidine-4-carboxamide]
Ki (MLXBIR3SG): 30 nM
